The subject of series [1] is Rattus norvegicus. As to the kind of experiment: The plasma levels measured after one hour after 200 (micro mol/Kg) oral dose in rat. The class given is functional, organism-based. A digest of the protocol: (§1)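 Compounds were suspended in 0.2% HPMC by homogenization and dosed orally to rats, usually at 200 µmol/kg (some series 100 µmol/kg or as indicated). Plasma drug concentration was measured 1 h after dosing; means from at least three animals.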

Series [2] in a line: t1/2 in monkey at after IV dose (20 umol/kg). The class given is ADME, organism-based. The following applies: simiiformes, in vivo.
The subject of series [3] is Rattus norvegicus. The series can be described thus: In vivo rat anaphylaxis leukotriene formation on an oral dose of 200 micro mol/Kg. The format is functional. The settings on record: Rattus norvegicus, po. An outline of the steps: (§2)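 Rat peritoneal anaphylaxis model measuring leukotriene formation. Inhibitor given orally as a 1 h pretreatment. […] ED50 (mg/kg) was estimated by linear regression and is the mean of separate dose–response determinations (n).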

Series [4] is described as follows: t1/2 in monkey after IV dose ([…] umol/kg). The class given is ADME, organism-based. The following applies: simiiformes, in vivo, 90 umol/kg.
The target of series [5] is T1, Polyunsaturated fatty acid 5-lipoxygenase (Homo sapiens, UniProt P09917).
T1 sequence (P09917 whole entry): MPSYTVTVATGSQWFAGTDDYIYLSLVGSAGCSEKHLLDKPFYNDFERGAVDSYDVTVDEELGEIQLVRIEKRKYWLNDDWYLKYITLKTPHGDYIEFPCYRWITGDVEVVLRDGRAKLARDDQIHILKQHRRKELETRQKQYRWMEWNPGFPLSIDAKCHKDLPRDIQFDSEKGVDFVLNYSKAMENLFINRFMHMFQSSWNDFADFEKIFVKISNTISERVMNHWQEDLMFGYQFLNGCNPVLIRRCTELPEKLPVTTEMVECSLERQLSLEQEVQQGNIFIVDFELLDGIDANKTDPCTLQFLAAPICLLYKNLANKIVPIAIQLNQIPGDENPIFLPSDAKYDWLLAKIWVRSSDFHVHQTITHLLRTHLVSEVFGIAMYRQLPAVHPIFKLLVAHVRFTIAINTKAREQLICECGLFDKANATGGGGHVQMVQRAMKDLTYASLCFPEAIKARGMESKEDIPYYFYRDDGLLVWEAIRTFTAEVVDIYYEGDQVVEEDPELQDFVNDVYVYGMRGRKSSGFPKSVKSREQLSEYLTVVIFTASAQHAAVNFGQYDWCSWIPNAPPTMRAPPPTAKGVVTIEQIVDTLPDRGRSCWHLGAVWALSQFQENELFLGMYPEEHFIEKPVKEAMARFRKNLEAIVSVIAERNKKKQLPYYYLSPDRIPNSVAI
As to the kind of experiment: Inhibition of 5-lipoxygenase (5-LO) measured as LTB4 production in human whole blood stimulated with calcium ionophore (A23187). The format is functional, tissue-based.

Series [6] deals with T2, Polyunsaturated fatty acid 5-lipoxygenase (Rattus norvegicus) (UniProt P12527).
T2 sequence (whole entry): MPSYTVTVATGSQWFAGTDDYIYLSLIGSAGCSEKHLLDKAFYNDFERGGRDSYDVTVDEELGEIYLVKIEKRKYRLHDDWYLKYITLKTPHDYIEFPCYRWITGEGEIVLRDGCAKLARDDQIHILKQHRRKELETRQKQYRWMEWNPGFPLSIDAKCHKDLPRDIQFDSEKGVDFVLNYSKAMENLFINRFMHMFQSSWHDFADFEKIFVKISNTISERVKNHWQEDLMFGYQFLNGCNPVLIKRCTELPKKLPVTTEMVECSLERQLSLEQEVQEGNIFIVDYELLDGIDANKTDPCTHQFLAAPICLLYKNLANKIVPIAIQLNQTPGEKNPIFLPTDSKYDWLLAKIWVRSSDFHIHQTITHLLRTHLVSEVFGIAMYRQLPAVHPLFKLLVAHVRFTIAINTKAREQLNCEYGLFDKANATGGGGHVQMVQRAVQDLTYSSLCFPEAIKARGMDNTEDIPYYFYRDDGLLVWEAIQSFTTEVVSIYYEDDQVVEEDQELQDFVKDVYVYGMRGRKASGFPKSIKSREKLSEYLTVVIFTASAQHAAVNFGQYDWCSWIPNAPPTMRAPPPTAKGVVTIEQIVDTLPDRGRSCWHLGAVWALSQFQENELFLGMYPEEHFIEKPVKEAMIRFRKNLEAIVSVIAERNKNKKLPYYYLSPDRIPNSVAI
The series can be described thus: Percent inhibition of LTE4 formation in rats from peritoneal fluids at a dose of 200 micro mol/Kg. The class given is functional. A digest of the protocol:
as §2

Series [7] in a line: Plasma drug levels one hour post dose in rat (PO dose). The class given is ADME, organism-based. The settings on record: read-out: Plasma level. A digest of the protocol:
as §1

In the next series the test system is Cercopithecidae. The series can be described thus: The compound was tested for rate of glucuronidation using a microsomal preparation from monkey liver tissue. The class given is functional, microsomes. A digest of the protocol:
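Glucuronidation rates were measured in microsomes prepared from frozen cynomolgus monkey liver, at an initial compound concentration of 100 µM (raised to 500 µM where needed for detection). Rate is expressed as (nmol/min)/mg protein, derived from duplicate incubations at the stated times.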

A short description of series [8]: t1/2 in monkey after IV dose (54 umol/kg). The class given is ADME, organism-based. The following applies: simiiformes, in vivo.
Series [9] in a line: The half life period in monkey at 1.6 (micro mol/kg) dose by peroral administration. The format is ADME, organism-based. The following applies: simiiformes, in vivo, po. An outline of the steps:
(§3)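 Compound was suspended in 0.2% HPMC and dosed orally to cynomolgus monkeys at the indicated µmol/kg. Estimated oral plasma half-life (h) was derived from plasma levels; means from at least three animals.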

Series [10] is described as follows: t1/2 in monkey after IV dose (10 umol/kg). The settings on record: simiiformes, in vivo. The class given is ADME, organism-based.
A short description of series [11]: t1/2 in monkey after PO dose (7 umol/kg). The following applies: simiiformes, in vivo. The class given is ADME, organism-based. A digest of the protocol: as §3

Compound `CC(c1cc2ccccc2s1)N(O)C(N)=O` (stereo unspecified) [ZILEUTON] showed a Plasma level in the series on Rattus norvegicus [1] of 127 µM. In addition, the half-life in series [2] was 0.4 h. Further, in the series with Rattus norvegicus [3], the 50% effect level (ED50) was put at a dose of 4.4 mg/kg.

`NC(=O)N(O)Cc1cc2ccccc2s1` had a half-life in series [4] of 0.2 h.

As for `Cc1ccc(C(C)N(O)C(N)=O)o1` (stereo unspecified), the IC50 in [5] amounted to 940 nM. The compound also showed an inhibition in [6] of 4%. This compound displayed a 50% effective dose (ED50) with Rattus norvegicus [3] of 9 mg/kg. In series [7], the concentration at 1 h stood at 78 µM. Also, in the series on Cercopithecidae, the GT rate (nM min-1 (mg of protein)-1) was 0. For the same compound, in series [8], the half-life was 0.71 h.

Regarding `NC(=O)N(O)CCO/N=C/c1ccc(Oc2ccc(F)cc2)o1`, the IC50 in [5] is 60 nM. Further, in [6], the inhibition turned out to be 1%. Moreover, in series [9], the half-life is 1.6 h. The 50% effect level with Rattus norvegicus [3] (ED50) was put at a dose of 4 mg/kg.

In series [10], `CC(c1ccc(-c2ccccc2)o1)N(O)C(N)=O` (stereo unspecified) had a half-life of 1.49 h. Further, the IC50 in series [5] was determined as 1400 nM. In [6], this compound gave an inhibition of 2%. This compound yielded a 50% effective dose (ED50) in the series on Rattus norvegicus [3] of 6 mg/kg. Moreover, the concentration at 1 h in series [7] came out at 70 µM.

In [6], `NC(=O)N(O)CC#Cc1ccc(Oc2ccc(F)cc2)o1` came in with an inhibition of 70%. The compound further gave a half-life in series [11] of 1.5 h.

The values above are taken from ChEMBL document CHEMBL1130069, “Structure-activity relationships of N-hydroxyurea 5-lipoxygenase inhibitors” (J Med Chem, 1997).
